# Laboratory results from ChEMBL document CHEMBL4665779, “Novel 2-Substituted 3-Hydroxy-1,6-dimethylpyridin-4(1H)-ones as Dual-Acting Biofilm Inhibitors of Pseudomonas aeruginosa” (J Med Chem, 2020).
# Activity calls are given as the source filed them. The calls are words filed in the database; no cut-off is given here.
# Assays:
# [1] = Growth inhibition of Pseudomonas aeruginosa PAO1 at 512 uM by CLSI-based broth microdilution method
# Method in brief: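 Broth microdilution following CLSI standards: two-fold serial dilutions were made in Mueller-Hinton broth and inoculated with P. aeruginosa to a final OD600 of 0.05. The top final concentration is printed as […].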
# Pseudomonas aeruginosa = assay: Antibiofilm activity against Pseudomonas aeruginosa PAO1 assessed as inhibition of biofilm formation after 18 hrs by crystal violet staining based assay; assay type: functional, organism-based; conditions: PAO1, 18 h
# L02 = assay: Cytotoxicity against human L02 cells assessed as reduction in cell viability at 1.25 to 100 uM after 16 hrs by MTT assay; assay type: cell-based; conditions: l02, 16 h, dose 1.25-100 µM
# Method in brief: (§1)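 MTT assay on Vero or LO2 cells seeded at 5000–15000 cells/well for 16 h, then washed with PBS. Compound (0–100 μM) added in DMEM for 16 h at 37 °C, 5% CO2. MTT added for 3 h, formazan dissolved in DMSO with shaking, OD570 read. Triplicate, mean ± SD.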
# Vero = assay: Cytotoxicity against African green monkey Vero cells assessed as reduction in cell viability at 1.25 to 100 uM after 16 hrs by MTT assay; assay type: cell-based; conditions: chlorocebus sabaeus, dose 1.25-100 µM; method in brief: as §1
# [2] = tested on: Pseudomonas aeruginosa PAO1; assay: Induction of iron chelation in Pseudomonas aeruginosa PAO1 assessed as increase in intracellular pyochelin level at 1.25 to 20 uM in presence of 10 uM FeCl3 by fluorescence microplate reader assay; assay type: cell-based; conditions: dose microM 1.25-20
# [3] = tested on: Pseudomonas aeruginosa PAO1; assay: Induction of iron chelation in Pseudomonas aeruginosa PAO1 assessed as increase in intracellular pyoverdin level at 1.25 to 20 uM in presence of 10 uM FeCl3 by fluorescence microplate reader assay; assay type: cell-based; conditions: dose microM 1.25-20
# [4] = tested on: Pseudomonas aeruginosa PAO1; assay: Induction of iron chelation in Pseudomonas aeruginosa PAO1 assessed as increase in iron deficiency by measuring change in total ferric ion concentration at 20 uM by inductively coupled plasma mass spectrometry (reference value: 1.91 +/- 0.8 uM)
# [5] = Metal chelating activity assessed as negative logarithm of total free ferric ion concentration in a solution at 60 uM measured after 48 hrs in presence of CP645 probe and Fe-NTA by fluorescence spectrophotometry analysis
SMILES,growth inhibition (GI) [1],IC50 (Pseudomonas aeruginosa),other results
Cc1cc(=O)c(O)c(CNC(=O)Cc2ccccc2)n1C,Non-Toxic,28.1 µM,
Cc1ccc(S(=O)(=O)NCc2c(O)c(=O)cc(C)n2C)cc1,Non-Toxic,59.3 µM,
Cc1cc(=O)c(O)c(CNC(C)C)n1C,Non-Toxic,24.5 µM,
Cc1cc(=O)c(O)c(CNC(=O)Cc2ccc(F)cc2)n1C,Non-Toxic,55 µM,
COc1cccc(C(=O)NCc2c(O)c(=O)cc(C)n2C)c1,Non-Toxic,> 100 µM,
COc1ccc(S(=O)(=O)NCc2c(O)c(=O)cc(C)n2C)cc1,Non-Toxic,> 100 µM,
Cc1cc(=O)c(O)c(CNC(=O)C2CCCCC2)n1C,Non-Toxic,63.4 µM,
Cc1cc(=O)c(O)c(CNC(=O)c2ccnc(C(F)(F)F)c2)n1C,Non-Toxic,> 100 µM,
Cc1cc(=O)c(O)c(CNS(=O)(=O)c2ccccc2)n1C,Non-Toxic,> 100 µM,
Cc1cc(=O)c(O)c(CNC(=O)C2CC2)n1C,Non-Toxic,> 100 µM,
Cc1cc(=O)c(O)c(CNC2CCCC2)n1C,Non-Toxic,14.9 µM,
Cc1cc(=O)c(O)c(CNS(=O)(=O)c2ccc(-c3ccccc3)cc2)n1C,Non-Toxic,> 100 µM,
CCCCC(=O)NCc1c(O)c(=O)cc(C)n1C,Non-Toxic,56.9 µM,
CCCCNCc1c(O)c(=O)cc(C)n1C,Non-Toxic,52.5 µM,
Cc1cc(=O)c(O)c(CNC(=O)C2CCCO2)n1C (centres undefined),Non-Toxic,26.5 µM,
CCCCCCCCCC(=O)CC(=O)NCc1c(O)c(=O)cc(C)n1C,Non-Toxic,> 100 µM,
CCCC(=O)NCc1c(O)c(=O)cc(C)n1C,Non-Toxic,45.1 µM,
Cc1cc(=O)c(O)c(CNS(=O)(=O)c2ccc(F)cc2)n1C,Non-Toxic,> 100 µM,
CCCCCNCc1c(O)c(=O)cc(C)n1C,Non-Toxic,> 100 µM,
CCCCCCCC(=O)NCc1c(O)c(=O)cc(C)n1C,Non-Toxic,> 100 µM,
Cc1c(O)c(=O)ccn1C [DEFERIPRONE],,> 100 µM,Activity (L02): Non-Toxic; Activity (Vero): Non-Toxic; Activity [2]: Active; Activity [3]: inactive; Activity [4]: 1.23 µM; log(activity) [5]: -20.8

SMILES,growth inhibition (GI) [1],IC50 (Pseudomonas aeruginosa),other results
Cc1cc(=O)c(O)c(CNC2CCN(C)CC2)n1C,Non-Toxic,35 µM,
Cc1cc(=O)c(O)c(CNC(=O)C2CCCC2)n1C,Non-Toxic,65.1 µM,
COc1ccc(CCC(=O)NCc2c(O)c(=O)cc(C)n2C)cc1,Non-Toxic,59.1 µM,
COc1ccc(C(=O)NCc2c(O)c(=O)cc(C)n2C)cc1,Non-Toxic,38.4 µM,
Cc1cc(=O)c(O)c(CNC(=O)c2cccc3ccccc23)n1C,Non-Toxic,75.6 µM,
Cc1cc(=O)c(O)c(CNS(=O)(=O)c2ccc(C(C)(C)C)cc2)n1C,Non-Toxic,51.6 µM,
Cc1cc(=O)c(O)c(CNC(=O)c2ccc(F)cc2)n1C,Non-Toxic,> 100 µM,
Cc1cc(=O)c(O)c(CNC(=O)c2ccncc2)n1C,Non-Toxic,> 100 µM,
Cc1cc(=O)c(O)c(CNC(=O)c2ccc(C(F)(F)F)cc2)n1C,Non-Toxic,61.1 µM,
COc1ccc(CCCC(=O)NCc2c(O)c(=O)cc(C)n2C)cc1,Non-Toxic,> 100 µM,
COc1ccc(CC(=O)NCc2c(O)c(=O)cc(C)n2C)cc1,Non-Toxic,65.5 µM,
Cc1cc(=O)c(O)c(CNC(=O)c2ccccc2)n1C,Non-Toxic,41.7 µM,
COc1cccc(NCc2c(O)c(=O)cc(C)n2C)c1,Non-Toxic,> 100 µM,
Cc1cc(=O)c(O)c(CNCCCN2CCN(C)CC2)n1C,Non-Toxic,16.9 µM,
Cc1cc(=O)c(O)c(CNCC2CN(Cc3ccc(F)cc3)CCO2)n1C (centres undefined),Non-Toxic,> 100 µM,
Cc1cc(=O)c(O)c(CNC(=O)Cc2ccc(Cl)cc2)n1C,Non-Toxic,> 100 µM,
Cc1cc(=O)c(O)c(CNC(=O)C2CCC2)n1C,Non-Toxic,64.1 µM,
Cc1cc(=O)c(O)c(CNS(=O)(=O)c2cccc3c2NCCC3)n1C,Non-Toxic,35.3 µM,
CCCCCC(=O)NCc1c(O)c(=O)cc(C)n1C,Non-Toxic,57.9 µM,
Cc1cc(=O)c(O)c(CNC(=O)CC2CCCCC2)n1C,Non-Toxic,46.8 µM,
COc1ccccc1C(=O)NCc1c(O)c(=O)cc(C)n1C,Non-Toxic,69.7 µM,
